Several values for one entry are separate records, joined by “and”; a condition that tells them apart may be missing. Identical values can stand only once. Like-named read-outs stand apart in the source and are kept apart here. No end group written: not given here.
B1: CCL19: chemokine, positive control for mDC migration (protein, UniProt Q99731 22-98, looked up)
C-C motif chemokine 19: GTNDAEDCCLSVTQKPIPGYIVRNFHYLLIKDGCRVPAVVFTTLRGRQLCAPPDQPWVERIIQRLQRTSAKMKRRSS

How the values were obtained:
[1] = test system: neutrophils; test: Chemotaxis assay, peritoneal neutrophils; assay type: cell-based, mouse; conditions: at least 90% pure, positive control at 45 ng/mL
Procedure, shortened: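 Mouse peritoneal neutrophils, identified by morphology and at least 90% pure. Tested in 48-well chemotaxis chambers with N-formylmethionyl leucyl phenylalanine as positive control and RPMI 1640/1% BSA as medium and no-peptide control. Cells at 5×10^5 per mL. Migrated cells counted in three random ×400 fields per well in triplicate wells. Reported as mean per field. One-tailed Student's t-test.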

[2] = cited from earlier work
[3] = test system: HEK293 cells expressing human CCR6; test: Chemotaxis assay, HEK293 cells expressing human CCR6; assay type: cell-based; conditions: HEK293 cells overexpressing human CCR6, 5 h
Procedure, shortened: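 48-well chemotaxis chamber, 5 h. Cells at 5×10^5 per mL in RPMI 1640 with 1% BSA, which also served as diluent and no-peptide control. CCL20 positive control. Migrated cells counted in three random ×400 fields per well, triplicate wells, as mean per field. MI = count at optimal concentration / control count. One-tailed Student's t-test. Representative of at least three experiments.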

[4] = test system: mouse CD4^+ T cells; test: Chemotaxis assay, mouse CD4+ T cells; assay type: cell-based; conditions: 4 h
Procedure, shortened: (§1)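 In 48-well chemotaxis chambers, cells migrated for 4 h. Human CD4+ cells came from Ficoll–Paque mononuclear cells of donor blood or bone marrow, with CCL20 as positive control. Mouse cells were splenic CD4+ from magnetic positive selection, CD4/CD3-stained, with CXCL12a as control. Cells were at 5×10^5/mL in RPMI 1640/1% BSA, the medium also used to dilute peptides. Three ×400 fields were counted per triplicate well. MI = migrated cells at optimal concentration / peptide-free control. One-tailed t-test.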

[5] = test system: immature DC (iDC), bone marrow-derived, 6 days in GM-CSF; test: Chemotaxis assay, iDC cultured in GM-CSF for 6 days; assay type: cell-based, mouse; conditions: 1.5 h
[6] = test system: human CD4^+ T cells; test: Chemotaxis assay, human CD4+ T cells; assay type: cell-based; conditions: for optimal concentration for chemotaxis / migratory index (MI): 4 h; for migratory index (MI): at optimal concentration
Procedure, shortened: as §1

[7] = test system: immature DC (iDC), bone marrow-derived, 7 days in GM-CSF; test: Chemotaxis assay, iDC cultured in GM-CSF for 7 days; assay type: cell-based, mouse
Procedure, shortened: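 Mouse tibia/femur marrow cells were seeded at 3.75×10^5/mL in complete medium with 5% (500 U/mL) GM-CSF supernatant, refed on day 3. Loosely adherent cells were harvested on day 6 or day 7. Migration ran 1.5 h in 48-well chambers, cells at 5×10^5/mL in RPMI 1640/1% BSA, with CCL20 as positive control. Three ×400 fields were counted per triplicate well. MI = migrated cells at optimal peptide / control medium. One-tailed t-test, p<0.05.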

[8] = test system: mature DC (mDC); test: Chemotaxis assay, LPS-matured DC; assay type: cell-based, mouse; conditions: DC matured 24 h with 100 ng/mL E. coli LPS; 1.5 h
Procedure, shortened: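 Mouse tibia/femur marrow at 3.75×10^5 cells/mL with GM-CSF supernatant (5%, 500 U/mL), refed day 3. Day 6 cultures then had LPS for 24 h. Phenotyped by flow for CD11c/MHC II, CD86, CD54, Gr1 and B220. 48-well chamber, 1.5 h, RPMI/1% BSA, cells at 5×10^5 per mL. CCL19 positive control. Three ×400 fields per well, triplicate wells, SD over nine counts, one-tailed t-test.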

[9] = test system: CD4 T cells; test: Chemotaxis of CD4 T cells; assay type: cell-based; conditions: species of cells not stated
Procedure, shortened: as §1

[10] = Antimicrobial activity; assay type: cell-based; conditions: data not shown
[11] = d7iDC, at peak peptide concentration, 1.5 h
[12] = d6iDC, p<0.05 vs control medium

Molecule	chemoattraction of CCR6-expressing cells (result in words) [3]	optimal / only significant concentration for chemotaxis [4]	optimal concentration for chemotaxis [6]	migratory index (MI) [6]	migration of mDC (result in words) [8]	also measured
N-formylmethionyl leucyl phenyalanine	–	–	–	–	–	migration of neutrophils (result in words) [1]: significant migration
DPVTYIRNGGICQYRCIGLRHKIGTCGSPFKCCK (disulfide (positions not given here)) [Defr1]	neither Defr1 nor the six cysteine allele Defb8, can chemoattract these cells	10 ng/mL	10 ng/mL	8 and 9	do not show significant migration	antimicrobial activity (result in words) [2]: potent antimicrobial activity; migratory index (MI) ([4]; at optimal concentration): 2.5; peptide concentration giving peak migration ([5]; d6iDC): 10 ng/mL; activity relative to Defr1 Y5C and Defr1-1c^V (peak concentration) [6]: tenfold more active; peptide concentration giving peak migration ([7]; d7iDC, 1.5 h): 1 ng/mL; migratory index (MI) [7, 11]: ~3.5; migratory index (MI) ([7]; d7iDC, peptide at 0.1 ng/mL, p<0.05): 2.5; chemoattraction of CD4 T cells (result in words) [9]: attracting CD4 T cells
ELDHCHTNGGYCVRAICPPSARRPGSCFPEKNPCCKYMK (also: bicyclic or more (positions not given here)) [Defb2]	–	–	–	–	do not show significant migration	migration of d7iDC (result in words) ([7]; all concentrations tested, p<0.05 vs control): statistically significant migration; migratory index (MI) [7, 11]: 3.0; chemoattraction of CD4 T cells (result in words) [9]: attracting CD4 T cells
CCL20: recognised chemokine ligand for the CCR6 receptor, positive control [reference compound]	can chemoattract these cells	–	–	–	–	–
EPVSCIRNGGICQYRCIGLRHKIGTCGSPFKCCK (also: bicyclic or more (positions not given here)) [Defb8]	neither Defr1 nor the six cysteine allele Defb8, can chemoattract these cells	–	–	–	–	antimicrobial activity (result in words) [10]: much reduced antimicrobial activity compared with Defr1; migration of iDC (result in words) ([5]; iDC, days of culture not stated (Fig. 4A)): can chemoattract iDC
DPVTYIRNGGIAQYRAIGLRHKIGTAGSPFKCAK (disulfide (positions not given here)) [Defr1-1c^V]	unable to chemoattract these cells	100 ng/mL	100 ng/mL	5.5	Neither peptide could induce migration	migration of iDC (result in words) [5, 12]: Neither peptide could induce migration
DPVTCIRNGGICQYRCIGLRHKIGTCGSPFKCCK (also: bicyclic or more (positions not given here)) [Defr1-Y5C]	unable to chemoattract these cells	100 ng/mL	100 ng/mL	5.5	Neither peptide could induce migration	antimicrobial activity (result in words) [2]: poor antimicrobial activity; migration of iDC (result in words) [5, 12]: Neither peptide could induce migration
B1	–	–	–	–	statistically significant migration	–
